Experimental data from ChEMBL document CHEMBL1125881, “Synthesis and hypocholesterolemic activity of 6,7-dihydro-4H-pyrazolo[1,5-a]pyrrolo[3,4-d]pyrimidine-5,8-diones, novel inhibitors of acylCoA:cholesterol O-acyltransferase” (J Med Chem, 1991).
Where “and” joins values, the source holds several entries; their conditions need not be identical. Identical values can stand only once.

Columns and labels:
[1] = molecular target: T1, Sterol O-acyltransferase 1 (Rattus norvegicus) (UniProt O70536); assay: Inhibition of Fu5AH Acyl coenzyme A:cholesterol acyltransferase at the concentration of 10 ug/mL
T1 sequence (whole entry): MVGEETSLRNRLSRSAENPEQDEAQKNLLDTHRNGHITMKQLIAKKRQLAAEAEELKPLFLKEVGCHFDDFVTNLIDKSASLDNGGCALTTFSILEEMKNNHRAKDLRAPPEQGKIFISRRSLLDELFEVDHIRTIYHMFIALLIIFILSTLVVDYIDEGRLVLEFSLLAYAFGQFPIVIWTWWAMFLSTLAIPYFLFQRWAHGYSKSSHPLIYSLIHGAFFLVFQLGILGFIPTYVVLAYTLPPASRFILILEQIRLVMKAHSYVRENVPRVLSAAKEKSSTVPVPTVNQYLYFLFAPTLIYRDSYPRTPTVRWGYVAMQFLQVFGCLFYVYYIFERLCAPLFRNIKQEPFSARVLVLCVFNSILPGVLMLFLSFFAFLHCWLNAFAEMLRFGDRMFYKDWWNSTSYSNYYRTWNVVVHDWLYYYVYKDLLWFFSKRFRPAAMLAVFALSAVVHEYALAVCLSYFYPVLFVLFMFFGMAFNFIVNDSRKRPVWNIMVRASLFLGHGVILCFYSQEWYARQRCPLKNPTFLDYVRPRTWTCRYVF

[2] = molecular target: T2, Sterol O-acyltransferase 1 (Rattus norvegicus, UniProt O70536); assay: In vitro inhibition of Fu5AH acyl coenzyme A:cholesterol acyltransferase.
T2 sequence (O70536 whole entry): T1 sequence (whole entry)

[3] = species: Rattus norvegicus; assay: (§1) Percent control of serum cholesterol in cholesterol; type: functional; set-up: concentration or dose not given beside the values
In short: (§2)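 Male Sprague-Dawley rats (100–110 g), groups of 10, fed synthetic diet with 1% cholesterol; compound mixed into diet to give the stated daily dose (mg/kg) for 7 days. Serum from jugular bleed under anesthesia; VLDL+LDL separated from HDL by PEG-8000 precipitation in glycine buffer pH 9; values expressed as % of cholesterol-fed control; one-way design, LSD comparison.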

[4] = species: Rattus norvegicus; assay: as §1; type: functional; set-up: concentration or dose not given beside the values; in short: as §2; remark: listed apart in the source
[5] = species: Rattus norvegicus; assay: as §1; type: functional; set-up: concentration or dose not given beside the values; in short: as §2; remark: listed apart in the source
[6] = species: Rattus norvegicus; assay: (§3) The compound was tested for % control of serum cholesterol in cholesterol; type: functional; in short: as §2
[7] = species: Rattus norvegicus; assay: as §3; type: functional; in short: as §2; remark: listed apart in the source
[8] = species: Rattus norvegicus; assay: as §3; type: functional; in short: as §2; remark: listed apart in the source
[9] = species: Rattus norvegicus; assay: as §3; type: functional; in short: as §2; remark: listed apart in the source
[10] = species: Rattus norvegicus; assay: as §3; type: functional; in short: as §2; remark: listed apart in the source

| SMILES | inhibition [1] | IC50 [2] | Control [3] | Control [4] | Control [5] | also measured |
| --- | --- | --- | --- | --- | --- | --- |
| O=C(CCCn1c2c(c(=O)n3nc(-c4ccccc4)cc13)CN(C1CCCCC1)C2=O)c1ccccc1 | 78% | 13.7 µM |  |  |  |  |
| O=C1c2c(c(=O)n3nc(-c4ccc(O)cc4)cc3n2Cc2ccccc2)CN1C1CCCCC1 | 33% |  |  |  |  |  |
| COc1ccc(CN2Cc3c(n(CC(=O)c4ccccc4)c4cc(-c5ccccc5)nn4c3=O)C2=O)cc1 | 10% |  |  |  |  |  |
| CC(c1ccccc1)N1Cc2c(n(CC(=O)c3ccccc3)c3cc(-c4ccccc4)nn3c2=O)C1=O (stereo not given) | 30% |  | 92% | 91% | 90% |  |
| Cn1c2c(c(=O)n3nc(-c4ccccc4)cc13)CN(C1CCCCC1)C2=O | 13% |  |  |  |  |  |
| O=C(Cn1c2c(c(=O)n3nc(-c4ccccc4)cc13)CN(C1CCCCC1)C2=O)c1ccccc1 | 92% | 3.64 µM | 128% | 97% and 88% | 65% | Control [6]: 133%; Control [7]: 97%; Control [8]: 75%; Control [9]: 120%; Control [10]: 84% |
| O=C(Cn1c2c(c(=O)n3nc(-c4ccccc4)cc13)CN(C1CCCCCCCCCCC1)C2=O)c1ccccc1 | 39% |  | 92% | 83% | 76% |  |
| CCCCCCCCCCCCN1Cc2c(n(CC(=O)c3ccccc3)c3cc(-c4ccccc4)nn3c2=O)C1=O | 39% |  | 92% | 91% | 85% |  |
| CCCCCCn1c2c(c(=O)n3nc(-c4ccccc4)cc13)CN(C1CCCCC1)C2=O | 48% |  |  |  |  |  |
| O=C1c2c(c(=O)n3nc(-c4ccccc4)cc3n2Cc2ccccc2)CN1C1CCCCC1 | 88% | 7.98 µM | 97% | 104% | 110% |  |
| O=C(Cn1c2c(c(=O)n3nc(-c4ccccc4)cc13)CN(C1CCCCC1)C2=O)c1ccc2ccccc2c1 | 19% |  |  |  |  |  |
| O=C1c2c(c(=O)n3nc(C4CCCCC4)cc3n2Cc2ccccc2)CN1C1CCCCC1 | 12% |  | 111% | 109% | 106% |  |
| C=CCOc1ccc(-c2cc3n(Cc4ccccc4)c4c(c(=O)n3n2)CN(C2CCCCC2)C4=O)cc1 | 65% | 11.5 µM | 95% | 94% | 98% |  |
| O=C(Cn1c2c(c(=O)n3nc(-c4ccccc4)cc13)CN(C1CCCCCCC1)C2=O)c1ccccc1 | 68% |  | 100% | 83% | 67% |  |
| O=C1c2c(c(=O)n3nc(-c4ccccc4)cc3n2CC2CCCCC2)CN1C1CCCCC1 | 97% | 8.77 µM | 80% | 111% | 144% |  |
| O=C(Cn1c2c(c(=O)n3nc(-c4ccccc4)cc13)CN(C1CCCCC1)C2=O)c1cccc([N+](=O)[O-])c1 | 87% | 2.74 µM | 83% | 106% | 126% |  |
| CC(C)(C)CC(C)(C)N1Cc2c(n(CC(=O)c3ccccc3)c3cc(-c4ccccc4)nn3c2=O)C1=O | 80% | 8.86 µM | 122% | 107% | 96% |  |
| CCCCCCN1Cc2c(n(CC(=O)c3ccccc3)c3cc(-c4ccccc4)nn3c2=O)C1=O | 75% |  | 98% | 89% | 86% |  |
| O=C1c2c(c(=O)n3nc(-c4ccccc4)cc3n2CSc2ccccc2)CN1C1CCCCC1 | 55% | 22.9 µM |  |  |  |  |
| COC(=O)Cn1c2c(c(=O)n3nc(-c4ccccc4)cc13)CN(C1CCCCC1)C2=O | 25% |  | 112% | 109% | 109% |  |

| SMILES | inhibition [1] | IC50 [2] | Control [3] | Control [4] | Control [5] | also measured |
| --- | --- | --- | --- | --- | --- | --- |
| O=C(Cn1c2c(c(=O)n3nc(-c4ccccc4)cc13)CN(C1CCCCC1)C2=O)c1ccc(F)cc1 | 88% | 5.16 µM | 101% | 98% | 95% |  |
| CN1Cc2c(n(Cc3ccccc3)c3cc(-c4ccccc4)nn3c2=O)C1=O | 8% |  |  |  |  |  |
| O=C1c2c(c(=O)n3nc(-c4ccccc4)cc3n2Cc2ccccc2)CN1c1ccccc1 | 18% |  |  |  |  |  |
| O=C1c2c(c(=O)n3nc(-c4ccccc4)cc3n2Cc2ccccc2)CN1C[C@H]1CC[C@H](O)CC1 | 23% |  | 90% | 108% | 128% |  |
| CCCCCCCC/C=C\CCCCCCCCN1Cc2c(n(CC(=O)c3ccccc3)c3cc(-c4ccccc4)nn3c2=O)C1=O | 1% |  | 86% | 76% | 69% |  |
| CCOC(=O)CCCn1c2c(c(=O)n3nc(-c4ccccc4)cc13)CN(C1CCCCC1)C2=O | 28% |  |  |  |  |  |
| O=C(Cn1c2c(c(=O)n3nc(-c4ccccc4)cc13)CN(C1CC3CCC1C3)C2=O)c1ccccc1 (stereo not given) | 83% | 4.39 µM | 90% | 75% | 63% |  |
| O=C(Cn1c2c(c(=O)n3nc(-c4ccccc4)cc13)CN(Cc1ccccc1)C2=O)c1ccccc1 | 70% | 5.48 µM | 100% | 100% | 101% |  |
| CC(C)CC(C)N1Cc2c(n(CC(=O)c3ccccc3)c3cc(-c4ccccc4)nn3c2=O)C1=O (stereo not given) | 85% | 6.4 µM | 89% | 72% | 57% |  |
| O=C1c2c(c(=O)n3nc(-c4ccccc4)cc3n2C/C=C/c2ccccc2)CN1C1CCCCC1 | 75% | 15.5 µM |  |  |  |  |
| COC(=O)c1ccc(C(=O)Cn2c3c(c(=O)n4nc(-c5ccccc5)cc24)CN(C2CCCCC2)C3=O)cc1 | 1% |  | 99% | 107% | 116% |  |
| COc1ccc(C(=O)Cn2c3c(c(=O)n4nc(-c5ccccc5)cc24)CN(C2CCCCC2)C3=O)cc1 | 52% |  |  |  |  |  |
| O=C1c2c(c(=O)n3nc(-c4ccccc4)cc3n2Cc2ccccc2)CN1Cc1ccccc1 | 90% | 10.5 µM | 92% | 105% | 113% |  |
| CCCCCCCCCCCCCCCCOc1ccc(C(=O)Cn2c3c(c(=O)n4nc(-c5ccccc5)cc24)CN(C2CCCCC2)C3=O)cc1 | 2% |  |  |  |  |  |
| CCOc1ccc(-c2cc3n(Cc4ccccc4)c4c(c(=O)n3n2)CN(C2CCCCC2)C4=O)cc1 | 75% |  | 93% | 110% | 122% |  |
| O=C1c2c(c(=O)n3nc(-c4ccccc4)cc3n2CS(=O)(=O)c2ccccc2)CN1C1CCCCC1 | 31% |  |  |  |  |  |
| O=C1c2c(c(=O)n3nccc3n2Cc2ccccc2)CN1C1CCCCC1 | 25% |  |  |  |  |  |
| O=C1c2c(c(=O)n3nc(-c4ccccc4)cc3n2CC(O)c2ccccc2)CN1C1CCCCC1 (stereo not given) | 66% |  |  |  |  |  |
| O=C1c2c(c(=O)n3ncc(-c4ccccc4)c3n2Cc2ccccc2)CN1C1CCCCC1 | 21% |  |  |  |  |  |
| CC(C(=O)c1ccccc1)n1c2c(c(=O)n3nc(-c4ccccc4)cc13)CN(C1CCCCC1)C2=O (stereo not given) | 55% |  |  |  |  |  |
